The values that follow come from ChEMBL document CHEMBL4041468, “Effects of Koumine on Adjuvant- and Collagen-Induced Arthritis in Rats” (J Nat Prod, 2016).

Each structure is given as a SMILES string. Activity calls are given as the source filed them.

For test [1], the system named is Rattus norvegicus. Briefly: Antiarthritic activity in Lewis rat Freund's adjuvant-induced arthritis model assessed as reduction in arthritis index score at 0.6 mg/kg, ig administered through gavage pretreated for 1 hr followed by adjuvant challenge and subsequent treatment for 9 days measured alternate days up to 24 days post dose. The format is functional, organism-based. The essentials:
(§1)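 Female Lewis rats (8 weeks old) given a single intradermal injection of 0.1 mL CFA (heat-killed M. tuberculosis in paraffin oil) into the right hind paw. Gavage dosing in sterile saline 1 h before induction and daily for 9 d. Arthritis index scored (the paper reports the 18 d reading). n = 10 per group; Kruskal−Wallis with Dunn's test.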

Test [2] deals with Rattus norvegicus. Briefly: Antiarthritic activity in Lewis rat Freund's adjuvant-induced arthritis model assessed as reduction in arthritis index score at 3 mg/kg, ig administered through gavage pretreated for 1 hr followed by adjuvant challenge subsequent treatment for 9 days measured alternate days up to 24 days post dose. Format: functional, organism-based. In short, it runs like this:
as §1

The subject of test [3] is Rattus norvegicus. Briefly: Antiarthritic activity in Lewis rat Freund's adjuvant-induced arthritis model assessed as change in liver weight at 0.6 to 15 mg/kg, ig administered through gavage pretreated for 1 hr followed by adjuvant challenge subsequent treatment for 9 days measured alternate days up to 24 days post dose. The format is functional, organism-based. In short, it runs like this: (§2)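 Female Lewis rats (8 weeks old, 120−140 g) given a single intradermal injection of 0.1 mL CFA (10 mg heat-killed M. tuberculosis per 1 mL paraffin oil) into the right hind paw. Oral gavage in sterile saline 1 h before induction, then daily for the next 9 d. Sacrifice by exsanguination under deep anesthesia 24 d after adjuvant. Spleen, liver and thymus weighed and corrected for body weight (g/100 g). n = 10; one-way ANOVA with Student−Newman−Keuls.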

In test [4] the test system is Rattus norvegicus. Briefly: Antiarthritic activity in Lewis rat Freund's adjuvant-induced arthritis model assessed as change in thymus weight at 0.6 to 15 mg/kg, ig administered through gavage pretreated for 1 hr followed by adjuvant challenge subsequent treatment for 9 days measured alternate days up to 24 days post dose. The format is functional, organism-based. In short, it runs like this: as §2

Test [5] relates to Rattus norvegicus. Briefly: Antiarthritic activity in Lewis rat Freund's adjuvant-induced arthritis model assessed as change in spleen weight at 0.6 to 15 mg/kg, ig administered through gavage pretreated for 1 hr followed by adjuvant challenge subsequent treatment for 9 days measured alternate days up to 24 days post dose. Format: functional, organism-based. The essentials: as §2

For test [6], the system named is Rattus norvegicus. Briefly: Antiarthritic activity in Wistar rat type-2 collagen-induced arthritis model assessed as reduction in mechanical allodynia administered as ig via gavage for 10 consecutive days starting from day 20 post type-2 collagen injection. Format: functional. The essentials: (§3)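 Male Wistar rats (7 weeks old) immunized with chicken CII in CFA/IFA, two intradermal 0.3 mL injections 7 d apart. Oral gavage in saline for 10 consecutive days starting day 20. Evaluation at baseline, predosing, and on alternate days thereafter: arthritis score; plethysmometer volume averaged over both hind paws; von Frey threshold 1 h post-dose (max 55 g, two repeats 10 min apart). n = 10.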

Test [7] has as its system Rattus norvegicus. The experiment in a line: Antiarthritic activity in Wistar rat type-2 collagen-induced arthritis model assessed as reduction in arthritis index score administered as ig via gavage for 10 consecutive days starting from day 20 post type-2 collagen injection. The format is functional. In short, it runs like this: as §3
The test system of test [8] is Rattus norvegicus. Briefly: Antiarthritic activity in Wistar rat type-2 collagen-induced arthritis model assessed as reduction in bone degradation at 0.6 to 15 mg/kg, ig via gavage administered 10 consecutive days starting from day 20 post type-2 collagen injection by X-ray method. Format: functional, organism-based. In short, it runs like this:
(§4)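 CIA in male Wistar rats (chicken CII emulsion, two intradermal injections 7 d apart); daily gavage for 10 d from day 20. After treatment, hind limbs X-rayed. Left hind paw joints fixed in 10% formalin, decalcified in 10% EDTA for 28 d at 4 °C, paraffin-embedded, sectioned at 5 μm, H&E-stained and examined by light microscopy at 100×.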

The test system of test [9] is Rattus norvegicus. The experiment in a line: Antiarthritic activity in Wistar rat type-2 collagen-induced arthritis model assessed as reduction in cartilage space narrowing at 0.6 to 15 mg/kg, ig via gavage administered 10 consecutive days starting from day 20 post type-2 collagen injection by X-ray method. The format is functional, organism-based. In short, it runs like this:
as §4

The subject of test [10] is Rattus norvegicus. The experiment in a line: Antiarthritic activity in Wistar rat type-2 collagen-induced arthritis model assessed as reduction in bone degeneration at 15 mg/kg, ig via gavage administered 10 consecutive days starting from day 20 post type-2 collagen injection by hematoxylin and eosin staining based light microscopy. Format: functional, organism-based. In short, it runs like this:
as §4

Test [11] relates to Rattus norvegicus. The experiment in a line: Antiarthritic activity in Wistar rat type-2 collagen-induced arthritis model assessed as reduction in serum IL-1beta level at 3 to 15 mg/kg, ig via gavage administered 10 consecutive days starting from day 20 post type-2 collagen injection by ELISA method. Format: functional, organism-based. The essentials: (§5)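 CIA Wistar rats dosed by gavage daily for 10 d from day 20 post first CII injection. Trunk blood serum stored at −70 °C. Right hind paw joint tissue homogenized at 200 mg/mL in PBS with 50 U/mL aprotinin, then centrifuged at 3000 rpm for 20 min at 4 °C. IL-1β and TNF-α quantified by ELISA kits in serum and supernatant. n = 10; one-way ANOVA with SNK.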

Test [12] concerns Rattus norvegicus. Briefly: Antiarthritic activity in Wistar rat type-2 collagen-induced arthritis model assessed as reduction in serum TNF-alpha level at 15 mg/kg, ig via gavage administered 10 consecutive days starting from day 20 post type-2 collagen injection by ELISA method. Format: functional, organism-based. In short, it runs like this: as §5
In general terms: ELISA stands for enzyme-linked immunosorbent assay.

Test [13] deals with Rattus norvegicus. The experiment in a line: Antiarthritic activity in Wistar rat type-2 collagen-induced arthritis model assessed as reduction in joint tissue IL-1beta level at 15 mg/kg, ig via gavage administered 10 consecutive days starting from day 20 post type-2 collagen injection by ELISA method. The format is functional, organism-based. In short, it runs like this: as §5

In test [14] the test system is Rattus norvegicus. Briefly: Antiarthritic activity in Wistar rat type-2 collagen-induced arthritis model assessed as reduction in TNF-alpha mRNA expression at 15 mg/kg, ig via gavage administered 10 consecutive days starting from day 20 post type-2 collagen injection by qPCR analysis. Format: functional, organism-based. In short, it runs like this: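 Male Wistar rats (7 weeks old) given chicken CII (2 mg/mL in 0.1 M acetic acid) emulsified 1:1 in BCG/IFA adjuvant, two intradermal 0.3 mL injections 7 d apart. Gavage in saline daily for 10 d from day 20. Total RNA from ankle synovial tissue homogenate, reverse transcribed, qPCR in triplicate. Fold change vs blank control by 2−ΔΔCt.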
A general note: Real-time PCR tracks product formation cycle by cycle.

Test [15] relates to Rattus norvegicus. The experiment in a line: Antiarthritic activity in Wistar rat type-2 collagen-induced arthritis model assessed as reduction in serum anti-type-2 collagen IgG level at 0.6 mg/kg, ig via gavage administered 10 consecutive days starting from day 20 post type-2 collagen injection by ELISA method. The format is functional, organism-based. The essentials:
(§6)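 CIA Wistar rats (chicken CII in BCG/IFA emulsion, intradermal twice 7 d apart) gavaged daily for 10 d from day 20. Serum collected after treatment; anti-CII IgG quantified with a rat anti-CII antibody ELISA kit. n = 10 per group; one-way ANOVA with Student−Newman−Keuls.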

The subject of test [16] is Rattus norvegicus. The experiment in a line: Antiarthritic activity in Wistar rat type-2 collagen-induced arthritis model assessed as reduction in serum anti-type-2 collagen IgG level at 3 mg/kg, ig via gavage administered 10 consecutive days starting from day 20 post type-2 collagen injection by ELISA method. The format is functional, organism-based. The essentials: as §6

Test [17] deals with Rattus norvegicus. Briefly: Antiarthritic activity in Wistar rat type-2 collagen-induced arthritis model assessed as reduction in serum anti-type-2 collagen IgG level at 15 mg/kg, ig via gavage administered 10 consecutive days starting from day 20 post type-2 collagen injection by ELISA method. Format: functional, organism-based. The essentials: as §6

For `C=C[C@@]12CN(C)[C@H]3C[C@]14C(=Nc1ccccc14)[C@H]1C[C@@H]2[C@@H]3CO1`, the result in the test with Rattus norvegicus [1], in the test with Rattus norvegicus [2], with Rattus norvegicus [3], in the test on Rattus norvegicus [4], with Rattus norvegicus [8] and in the test on Rattus norvegicus [9] was Active. The outcome in the test with Rattus norvegicus [10], with Rattus norvegicus [11], in the test with Rattus norvegicus [12], in the test on Rattus norvegicus [13], with Rattus norvegicus [14] and in the test on Rattus norvegicus [16] was Active. In addition, the result in the test on Rattus norvegicus [17] was Active. In addition, the result with Rattus norvegicus [5] and with Rattus norvegicus [15] was inactive. Moreover, the Activity entry in the test with Rattus norvegicus [6] and with Rattus norvegicus [7] was “Dose-dependent effect” in each case.
